27 molecules from ChEMBL document CHEMBL4673188, “Identification of 6-amino-1H-pyrazolo[3,4-d]pyrimidines with in vivo efficacy against visceral leishmaniasis” (RSC Med Chem, 2020) can be followed below.

Data set [1] is described as follows: Intrinsic clearance in CD-1 mouse liver microsomes at 0.5 uM in presence of NADPH measured up to 30 mins by UPLC-MS/MS analysis. In kind it is ADME, Microsome. The settings on record: 0.5 h. An outline of the steps:
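Female CD1 mouse liver microsomes, test compound 0.5 μM; reaction started with excess NADPH (8 mg/mL in 50 mM potassium phosphate, pH 7.4). Aliquots at 0, 3, 6, 9, 15, 30 min quenched in acetonitrile, internal standard added, protein spun down; UPLC-MS/MS. Rate constant k from exponential decay of compound/internal standard peak-area ratio.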

In the next data set the test system is THP-1. The data set can be described thus: Cytotoxicity against human THP-1 cells incubated for 72 hrs by resazurin dye based assay. In kind it is cell-based. The settings on record: THP-1, 72 h. On the technique in general: Resazurin is reduced to fluorescent resorufin, in cell work by metabolically active cells.
Data set [2] is described as follows: Kinetic aqueous solubility of compound in phosphate buffer at pH 7.4 incubated for 1 hr. In kind it is physicochemical. The settings on record: read-out: Kinetic_solubility. Put shortly:
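10 mM DMSO stock diluted 20-fold into pH 7.4 phosphate buffered saline, equilibrated 1 h at room temperature, filtered; filtrate quantified by calibrated charged aerosol detection.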

A short description of data set [3]: AUC (0 to T last) in rat at 10 mg/kg. In kind it is ADME, organism-based. Details: dose 10 mg/kg. The settings on record: in vivo.

On to `COc1ccccc1-c1n[nH]c2nc(NC3CCN(c4ccc(Cl)nn4)CC3)ncc12`, for which the intrinsic clearance in data set [1] was 3.4 mL/min/g.
For `O=C(Cc1ccc(F)cc1F)N1CCC(Nc2ncc3c(-c4ccccn4)n[nH]c3n2)CC1`, the intrinsic clearance in data set [1] was 6.7 mL/min/g.
Turning to `O=C(Cc1ccc(F)c(F)c1)N1CCC(Nc2ncc3c(C4CCOCC4)n[nH]c3n2)CC1`, in data set [1], the intrinsic clearance is 3.1 mL/min/g.
In the case of `Clc1ccc(N2CCC(Nc3ncc4c(N5CCOCC5)n[nH]c4n3)CC2)nn1`, in data set [1], the intrinsic clearance is 0.6 mL/min/g.
`COc1ccccc1-c1n[nH]c2nc(NC3CCN(C(=O)N4CCOCC4)CC3)ncc12`: the intrinsic clearance in data set [1] was 2 mL/min/g.
`COc1ccccc1-c1n[nH]c2nc(NC3CCN(C(=O)OCc4ccccc4)CC3)ncc12`: the intrinsic clearance in data set [1] was determined as 9 mL/min/g.
For `CC(C)Cc1n[nH]c2nc(NC3CCN(C(=O)Cc4ccc(Cl)cc4Cl)CC3)ncc12`, the intrinsic clearance in data set [1] was determined as 30 mL/min/g.
With `Cn1nccc1-c1n[nH]c2nc(NC3CCN(C(=O)Cc4ccc(F)cc4F)CC3)ncc12`, the intrinsic clearance in data set [1] is 3.3 mL/min/g.
In the case of `O=C(CC1CC1)N1CCC(Nc2ncc3c(C4CCOCC4)n[nH]c3n2)CC1`, the intrinsic clearance in data set [1] turned out to be 0.8 mL/min/g.
Take `CCS(=O)(=O)N[C@H]1CC[C@H](Nc2ncc3c(CC(C)C)n[nH]c3n2)CC1`: in data set [1], the intrinsic clearance amounted to 27 mL/min/g. Besides, in the data set on THP-1, the EC50 (in general, the concentration that produces a half-maximal response) is above 50.1 µM. The solubility kinetic at 1 h in data set [2] is below 1 µM.
Regarding `O=C(Cc1ccc(F)cc1F)N1CCC(Nc2ncc3c(C4CC4)n[nH]c3n2)CC1`, the intrinsic clearance in data set [1] was found to be 5 mL/min/g.
On to `O=C(Cc1ccc(F)c(F)c1)N1CCC(Nc2ncc3c(N4CCOCC4)n[nH]c3n2)CC1`, for which the intrinsic clearance in data set [1] came out at 1.6 mL/min/g. In data set [3], the AUC(0-t) – broadly, exposure summed from dosing to a finite time, without extrapolation to infinity – was 448 ng·h/mL.
`CCOC(=O)N1CCC(Nc2ncc3c(-c4ccccc4OC)n[nH]c3n2)CC1`: the intrinsic clearance in data set [1] was 14 mL/min/g.
Turning to `O=C(Cc1ccc(F)cc1F)N1CCC(Nc2ncc3c(-c4ccccc4)n[nH]c3n2)CC1`, the intrinsic clearance in data set [1] was 7.2 mL/min/g.
In the case of `O=C(Cc1ccc(F)cc1F)N1CCC(Nc2ncc3c(N4CCOCC4)n[nH]c3n2)CC1`, in data set [1], the intrinsic clearance was determined as 2 mL/min/g.
Regarding `O=C(Cc1ccc(F)cc1F)N1CCC(Nc2ncc3c(CN4CCOCC4)n[nH]c3n2)CC1`, the intrinsic clearance in data set [1] was below 0.5 mL/min/g.
`O=C(Cc1ccc(F)cc1F)N1CCC(Nc2ncc3c(C4CCOCC4)n[nH]c3n2)CC1`: in data set [1], the intrinsic clearance amounted to 0.5 mL/min/g.
As to `COc1ccccc1-c1n[nH]c2nc(NC3CCN(S(=O)(=O)CCC(F)(F)F)CC3)ncc12`, the intrinsic clearance in data set [1] is 14 mL/min/g.
`CC(C)Cc1n[nH]c2nc(NC3CCN(C(=O)c4ccccc4)CC3)ncc12`: in data set [1], the intrinsic clearance was 7 mL/min/g.
On to `CC(C)Cc1n[nH]c2nc(NC3CCN(C(=O)Cc4ccccc4)CC3)ncc12`, for which the intrinsic clearance in data set [1] came to 18 mL/min/g.
With `COc1ccccc1-c1n[nH]c2nc(NC3CCN(C(=O)Cc4ccc(F)cc4F)CC3)ncc12`, the intrinsic clearance in data set [1] stood at 5 mL/min/g.
`CC(C)(C)Cc1n[nH]c2nc(NC3CCN(C(=O)Cc4ccc(F)cc4F)CC3)ncc12`: the intrinsic clearance in data set [1] was 22 mL/min/g.
As for `COc1ncccc1-c1n[nH]c2nc(NC3CCN(C(=O)Cc4ccc(F)cc4F)CC3)ncc12`, the intrinsic clearance in data set [1] is 15 mL/min/g.
On the same count and under the same terms, to `CC(C)Cc1n[nH]c2nc(NC3CCN(C(=O)Cc4ccc(F)cc4F)CC3)ncc12` belongs 12 mL/min/g.
Consider `COc1ccccc1-c1n[nH]c2nc(NC3CCN(C(=O)CC4CC4)CC3)ncc12`, for which, in data set [1], the intrinsic clearance came to 1.6 mL/min/g.
Take `CC(C)Cc1n[nH]c2nc(NC3CCN(S(=O)(=O)Cc4ccccc4)CC3)ncc12`: the intrinsic clearance in data set [1] was above 50 mL/min/g.
As to `COc1ccccc1-c1n[nH]c2nc(NC3CCN(C(=O)Cc4ccc(F)c(F)c4)CC3)ncc12`, the intrinsic clearance in data set [1] was found to be 6.3 mL/min/g.
